Active and inactive are the calls of the source. The calls are words filed in the database; no cut-off is given here. Residues, ends and D or L forms follow the SMILES beside them. *: point of attachment. Cbz = O=C(OCc1ccccc1)*
Legend:
[1] = biological target: Prostaglandin G/H synthase 1 (Homo sapiens) (UniProt P23219); test: Inhibition of COX1 in healthy human whole blood assessed as calcium ionophore A23187-stimulated TXB2 level at 1 uM preincubated for 60 mins followed by A23187 addition measured after 30 mins by ELISA; assay type: tissue-based
Outline: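 Fresh venous blood from a healthy volunteer is collected in EDTA. 1 mL samples receive compound, indomethacin or DMSO vehicle (final 1 μM). After 60 min, A23187 is added (final 50 μM). After 30 min, samples are centrifuged at 4 °C and TxB2 in plasma is measured by ELISA, read at 420 nm. Samples are run in duplicate.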

Mus musculus [2] = test: Analgesic activity in Swiss albino mouse assessed as reduction in capsaicin-induced paw licking at 10 mg/kg, ip dosed 30 mins before capsaicin injection measured for 10 mins; assay type: functional, organism-based
Outline: (§1)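 Swiss albino mice of either sex (25-35 g), kept at 22 ± 2 °C on a 12 h light/dark cycle with free food and water. 5 animals per group. Capsaicin (1.6 μg in 20 μL) is injected into the plantar surface of the hind paw. Pain is scored as the number of paw lickings over 10 min.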

Mus musculus [3] = test: Antiinflammatory activity in Swiss albino mouse assessed as reduction in carrageenan-induced paw edema at 10 mg/kg, ip dosed 30 mins before carrageenan injection measured up to 300 mins by vernier calliper method relative to control; assay type: functional, organism-based
Mus musculus [4] = test: Analgesic activity in Swiss albino mouse assessed as reduction in formalin-induced paw flinches in neurogenic phase at 5 mg/kg, ip dosed 30 mins before formalin injection measured up to 5 mins; assay type: functional, organism-based
Outline: (§2)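 Swiss albino mice of either sex (25-35 g). 20 μL of 2% formalin is injected into the plantar surface of the right hind paw 30 min after treatment. Hind paw flinches are counted for the neurogenic phase (0-5 min) and the inflammatory phase (15-30 min). Results are given as mean ± SEM.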

Mus musculus [5] = test: Analgesic activity in Swiss albino mouse assessed as reduction in formalin-induced paw flinches in inflammatory phase at 5 mg/kg, ip dosed 30 mins before formalin injection measured after 15 to 30 mins; assay type: functional, organism-based; outline: as §2
[6] = biological target: T1, Prostaglandin G/H synthase 1 (Ovis aries, UniProt P05979); test: Inhibition of ovine COX1 assessed as reduction in PGH2-derived PGF2alpha using arachidonic acid as substrate preincubated for 10 mins followed by substrate addition measured after 2 mins by enzyme immunoassay
T1 sequence (P05979 whole entry): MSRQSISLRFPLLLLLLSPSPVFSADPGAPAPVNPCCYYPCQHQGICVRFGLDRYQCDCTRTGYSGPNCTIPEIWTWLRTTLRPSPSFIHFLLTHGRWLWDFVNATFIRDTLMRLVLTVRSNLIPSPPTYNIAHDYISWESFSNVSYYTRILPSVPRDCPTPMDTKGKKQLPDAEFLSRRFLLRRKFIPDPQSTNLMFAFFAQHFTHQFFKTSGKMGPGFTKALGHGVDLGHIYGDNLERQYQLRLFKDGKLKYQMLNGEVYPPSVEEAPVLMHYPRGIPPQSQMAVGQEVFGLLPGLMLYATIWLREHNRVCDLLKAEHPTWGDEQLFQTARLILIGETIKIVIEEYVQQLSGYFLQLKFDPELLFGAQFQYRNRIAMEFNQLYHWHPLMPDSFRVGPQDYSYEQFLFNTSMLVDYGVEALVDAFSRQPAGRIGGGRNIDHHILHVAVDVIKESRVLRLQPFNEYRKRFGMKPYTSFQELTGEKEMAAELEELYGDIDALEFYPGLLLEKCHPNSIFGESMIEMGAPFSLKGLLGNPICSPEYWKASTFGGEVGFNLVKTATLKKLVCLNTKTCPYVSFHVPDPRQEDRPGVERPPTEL
Outline: (§3)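 Ovine COX-1 and human recombinant COX-2 with heme are preincubated with inhibitor for 10 min at 37 °C. Arachidonic acid is then added for 2 min at 37 °C. Prostaglandins are quantified by competitive AChE-tracer EIA, read at 420 nm. Four concentrations (10^-5 to 10^-8 M) are tested in triplicate. IC50 is taken from the dose-response curve of the mean % inhibition.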

[7] = biological target: T2, Prostaglandin G/H synthase 2 (Homo sapiens, UniProt P35354); test: Inhibition of human recombinant COX2 assessed as reduction in PGH2-derived PGF2alpha using arachidonic acid as substrate preincubated for 10 mins followed by substrate addition measured after 2 mins by enzyme immunoassay
T2 sequence (P35354 whole entry): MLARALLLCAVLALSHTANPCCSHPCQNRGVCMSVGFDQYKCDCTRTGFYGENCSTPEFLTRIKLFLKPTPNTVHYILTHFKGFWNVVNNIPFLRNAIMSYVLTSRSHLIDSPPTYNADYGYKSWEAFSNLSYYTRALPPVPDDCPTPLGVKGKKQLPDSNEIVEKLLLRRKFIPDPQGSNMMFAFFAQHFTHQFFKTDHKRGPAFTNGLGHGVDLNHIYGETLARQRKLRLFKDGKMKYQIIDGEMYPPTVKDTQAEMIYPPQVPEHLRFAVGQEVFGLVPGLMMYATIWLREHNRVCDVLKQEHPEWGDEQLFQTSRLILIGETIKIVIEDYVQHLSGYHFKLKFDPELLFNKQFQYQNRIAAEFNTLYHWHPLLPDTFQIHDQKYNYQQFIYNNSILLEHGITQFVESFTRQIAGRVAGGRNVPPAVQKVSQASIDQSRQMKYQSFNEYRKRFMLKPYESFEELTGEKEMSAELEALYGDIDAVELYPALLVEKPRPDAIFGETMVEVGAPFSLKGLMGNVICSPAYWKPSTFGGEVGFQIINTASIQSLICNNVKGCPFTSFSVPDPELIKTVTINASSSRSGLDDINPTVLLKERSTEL

[8] = Selectivity index, ratio of IC50 for ovine COX1 to IC50 for human recombinant COX2; outline: as §3
Mus musculus [9] = test: Analgesic activity in Swiss albino mouse assessed as reduction in capsaicin-induced paw licking at 5 to 10 mg/kg, ip dosed 30 mins before capsaicin injection measured for 10 mins; assay type: functional, organism-based; outline: as §1

Chain of Prostaglandin G/H synthase 1 (Homo sapiens) (P23219 whole entry): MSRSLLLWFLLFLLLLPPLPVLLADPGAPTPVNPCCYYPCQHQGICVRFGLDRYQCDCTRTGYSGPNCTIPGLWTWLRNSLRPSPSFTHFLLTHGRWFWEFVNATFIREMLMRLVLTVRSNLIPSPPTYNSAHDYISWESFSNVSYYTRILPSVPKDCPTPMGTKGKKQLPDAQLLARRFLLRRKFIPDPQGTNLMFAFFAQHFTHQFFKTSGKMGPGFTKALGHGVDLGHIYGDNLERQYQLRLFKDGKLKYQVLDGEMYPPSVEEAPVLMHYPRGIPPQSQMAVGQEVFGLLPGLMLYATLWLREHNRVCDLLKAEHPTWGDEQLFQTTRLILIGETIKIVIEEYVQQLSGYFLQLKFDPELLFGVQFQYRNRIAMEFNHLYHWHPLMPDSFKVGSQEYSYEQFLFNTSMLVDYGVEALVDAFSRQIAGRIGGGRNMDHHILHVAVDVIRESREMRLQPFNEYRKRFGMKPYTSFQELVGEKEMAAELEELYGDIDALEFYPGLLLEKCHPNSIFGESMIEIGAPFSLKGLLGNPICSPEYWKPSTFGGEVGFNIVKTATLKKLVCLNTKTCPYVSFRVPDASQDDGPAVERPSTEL

Row | Structure (SMILES) | IC50 [6] [µM] | IC50 [7] [µM] | Ratio IC50 [8] | also measured
1 | COc1ccc2c(c1)c(CC(=O)O)c(C)n2C(=O)c1ccc(Cl)cc1 | – | – | – | Activity [1]: 2.7 ng/mL; Activity (Mus musculus [2]): Active
2 | O=C(O)Cc1ccccc1Nc1c(Cl)cccc1Cl | – | – | – | Activity (Mus musculus [3]): Active; Activity (Mus musculus [4]): inactive; Activity (Mus musculus [5]): Active
3 | CC(C)C[C@H](NC(=O)[C@@H](NC(=O)[C@H](C)NC(=O)CNC(=O)OCc1ccccc1)C(C)C)C(=O)O (Cbz-GAVL-OH) | > 10 | 8 | – | –
4 | COC(=O)[C@H](CC(C)C)NC(=O)[C@@H](NC(=O)[C@H](C)NC(=O)CNC(=O)OCc1ccccc1)C(C)C (Cbz-GAVL-OMe) | > 10 | 22 | – | –
5 | CC(C)C[C@H](NC(=O)[C@H](Cc1ccccc1)NC(=O)CNC(=O)CNC(=O)OCc1ccccc1)C(=O)O (Cbz-GGFL-OH) | 3 | 0.5 | 6 | –
6 | COC(=O)[C@H](CC(C)C)NC(=O)[C@H](Cc1ccccc1)NC(=O)CNC(=O)CNC(=O)OCc1ccccc1 (Cbz-GGFL-OMe) | > 10 | 20 | – | –
7 | CC(C)C[C@H](NC(=O)[C@H](C)NC(=O)[C@@H](NC(=O)CNC(=O)OCc1ccccc1)C(C)C)C(=O)O (Cbz-GVAL-OH) | 3 | 0.3 | 10 | –
8 | COC(=O)[C@H](CC(C)C)NC(=O)[C@H](C)NC(=O)[C@@H](NC(=O)CNC(=O)OCc1ccccc1)C(C)C (Cbz-GVAL-OMe) | > 10 | 19 | – | –
9 | CC(C)[C@H](NC(=O)[C@H](C)NC(=O)CNC(=O)OCc1ccccc1)C(=O)O (Cbz-Gly-Ala-Val-OH) | > 10 | 3 | > 3 | –
10 | COC(=O)[C@@H](NC(=O)[C@H](C)NC(=O)CNC(=O)OCc1ccccc1)C(C)C (Cbz-Gly-Ala-Val-OMe) | 8 | 0.1 | 80 | Activity (Mus musculus [9]): Active
11 | O=C(O)CNC(=O)CNC(=O)OCc1ccccc1 (Cbz-Gly-Gly-OH) | > 10 | – | – | –
12 | COC(=O)CNC(=O)CNC(=O)OCc1ccccc1 (Cbz-Gly-Gly-OMe) | > 10 | 1 | > 10 | –
13 | CC(C)C[C@H](NC(=O)CNC(=O)[C@@H](NC(=O)OCc1ccccc1)C(C)C)C(=O)N[C@@H](C)C(=O)O (Cbz-VGLA-OH) | 0.3 | 0.05 | 6 | –
14 | COC(=O)[C@H](C)NC(=O)[C@H](CC(C)C)NC(=O)CNC(=O)[C@@H](NC(=O)OCc1ccccc1)C(C)C (Cbz-VGLA-OMe) | > 10 | 0.08 | > 125 | Activity (Mus musculus [9]): Active
15 | CC(C)C[C@H](NC(=O)CNC(=O)[C@@H](NC(=O)OCc1ccccc1)C(C)C)C(=O)O (Cbz-Val-Gly-Leu-OH) | > 10 | 28 | – | –
16 | COC(=O)[C@H](CC(C)C)NC(=O)CNC(=O)[C@@H](NC(=O)OCc1ccccc1)C(C)C (Cbz-Val-Gly-Leu-OMe) | > 10 | 56 | – | –
17 | CC(C)[C@H](NC(=O)OCc1ccccc1)C(=O)NCC(=O)O (Cbz-Val-Gly-OH) | > 10 | 55 | – | –
18 | COC(=O)CNC(=O)[C@@H](NC(=O)OCc1ccccc1)C(C)C (Cbz-Val-Gly-OMe) | > 10 | 75 | – | –
19 | CC(C)C[C@H](NC(=O)[C@H](Cc1ccccc1)NC(=O)CNC(=O)CN)C(=O)O (H-GGFL-OH) | > 10 | 0.4 | > 25 | –
20 | CC(C)[C@H](NC(=O)[C@H](C)NC(=O)CN)C(=O)O (H-Gly-Ala-Val-OH) | 9 | 0.2 | 45 | –
21 | COC(=O)[C@@H](NC(=O)[C@H](C)NC(=O)CN)C(C)C (H-Gly-Ala-Val-OMe) | > 10 | 10 | > 1 | –
22 | COC(=O)[C@H](CC(C)C)NC(=O)CNC(=O)[C@@H](N)C(C)C (H-Val-Gly-Leu-OMe) | > 10 | 10 | – | –

Reference: ChEMBL document CHEMBL3808358, “Rational Design of Small Peptides for Optimal Inhibition of Cyclooxygenase-2: Development of a Highly Effective Anti-Inflammatory Agent” (J Med Chem, 2016)
